Screening data deposited in PubChem by The Scripps Research Institute Molecular Screening Center.
TAAR1 ag = agonists of human TAAR1. hit rate 0.99% among 360,000. AID 624467. activation, % at 3 µM. CHO RD-HGA16 TAAR1, Fluo-8 calcium fluorescence; vehicle wells 0%, saturating PEA agonist 100%;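 active means activation above the mean activation of all test compounds in the run plus 3 SD, cut at about 38% in these data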
Target sequence (Q96RJ0 whole entry, looked up): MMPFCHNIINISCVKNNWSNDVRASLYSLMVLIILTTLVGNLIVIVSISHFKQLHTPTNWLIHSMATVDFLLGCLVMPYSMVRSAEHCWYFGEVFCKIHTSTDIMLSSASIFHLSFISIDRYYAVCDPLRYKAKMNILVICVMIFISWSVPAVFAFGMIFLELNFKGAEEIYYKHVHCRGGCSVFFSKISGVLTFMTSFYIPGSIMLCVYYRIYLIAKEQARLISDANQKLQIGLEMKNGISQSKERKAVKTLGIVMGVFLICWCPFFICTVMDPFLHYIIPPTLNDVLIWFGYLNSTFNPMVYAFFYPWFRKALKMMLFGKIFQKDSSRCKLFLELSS
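Repeats: no replicates (n 1) | Material: CHO-derived RD-HGA16 cells with stable Gα16 and human TAAR1 | Technique: Kinetic Fluo-8 calcium fluorescence | Schedule: 17-24 h seeding, 75 min 37 °C dye, 30 min RT | Evaluation: % activation from peak over basal fluorescence ratio, DMSO-to-PEA scaled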
CHRM1 antagonist = antagonists of human M1 muscarinic receptor | AID 588852 | inhibition, % at 3 µM | P11229 | CHO-K1 hM1, Fluo-8 calcium fluorescence, ACh EC80 antagonist | hit rate 1.3% among 360,000;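 active means percent inhibition above its own plate's cutoff, namely the mean of that plate's compound wells plus 3 SD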;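 further: peak over basal fluorescence ratio during 140 s after agonist addition; 0% = ACh EC80 plus DMSO and 100% = DMSO alone without agonist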
TAAR1 antagonist = human TAAR1 antagonism. Q96RJ0. CHO RD-HGA16 TAAR1, Fluo-8 calcium fluorescence, antagonist. inhibition, % at 3 µM. hit rate 1.5% among 360,000;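 active means inhibition above a per-plate cutoff, the mean inhibition of test compounds on that plate plus 3 SD, cut at about 49% in these data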;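 further: 0% = DMSO plus EC80 beta-PEA response and 100% = DMSO alone without agonist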
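Test system – hTAAR1-expressing CHO RD-HGA16 cells, Gα16-coupled · Also added – β-PEA at EC80 concentration, post-compound challenge · Compound – 3 µM, single point · Incubation – dye loading 75 min at 37 °C, then 30 min room temperature · Measured by – Fluo-8 intracellular calcium dye fluorescence, real-time kinetic reads · Benchmarks – vehicle and agonist controls · Replicates – singlicate, one well per test compound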
CHRM1 PAM = positive allosteric modulators of human M1 muscarinic receptor. CHO-K1 hM1, Fluo-8 calcium fluorescence, ACh EC20; 0% = ACh EC20, 100% = maximal ACh. activation, % at 3 µM. hit rate 0.088% among 360,000. AID 588819; in the data active means activation above about 19%, passing the limit was not always enough
M1 ag = activates human CHRM1 receptor; activation, % at 3 µM; P11229; hit rate 0.33% among 360,000; CHO-K1 hM1, Fluo-8 calcium fluorescence, agonist mode; 0% DMSO, 100% acetylcholine EC100;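 active means activation above the run's mean compound activation plus 3 SD, cut at about 16% in these data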;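 further: peak over basal fluorescence ratio within a 140 s kinetic read after compound addition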
Active calls of the source: *; · = not tested or not shown. Only some compounds are listed: those with a hit (about 3.4% of all), similar ones and a draw of the others.

SMILES	TAAR1 ag	CHRM1 antagonist	TAAR1 antagonist	CHRM1 PAM	M1 ag
Cn1c(N)c(C(=O)COC(=O)c2ccc(F)cc2Cl)c(=O)n(C)c1=O	28	-10	7	10	-1
CC(C)Cn1cnc2c(c(-c3ccccc3)c(-c3ccccc3)n2Cc2ccco2)c1=N	42*	1	-8	-13	3
CO[C@@H]1[C@H](O)CC[C@]2(O)CN(c3ccccc3)[C@](C)([C@H](O)CC=C(C)C)[C@@H]12	6	·	-29	·	·
C=CC[C@H](CC(=O)N(CCO)Cc1ccccc1)C(=O)NC[C@H](OC(=O)[C@@H](CC=C)CC(=O)OC(C)(C)C)c1ccccc1	13	17	49*	-17	-8
CC(C)(C)c1ccc(NC(=O)Nc2ccc(F)cc2)cc1	12	49*	94*	-30	-3
CN(C)CCCN(C(=O)c1cccs1)c1nc(-c2ccccc2)cs1	12	41*	4	-12	19*
CSc1ccc(CN2CCC(C)(Oc3ccc(-n4ccnc4)cc3)C2)cc1 (stereo unspecified)	4	58*	-3	-29	-8
COC(=O)[C@]1(Sc2ccc(OC)cc2)CC(=O)N[C@@H]1c1ccccc1	3	·	0	·	·
O=C(CSc1ccccc1C(=O)N1CCCCC1)NCC1CCCCC1	1	-4	-15	7	-4
O=C(C[n+]1ccccc1)N1c2ccccc2Sc2ccccc21	1	100*	6	-38	-15
CCN(CC)CCN1c2ccccc2Sc2ccccc21	4	100*	5	-24	-5
CCCCCCCCN1C(=O)[C@@H](CC(=O)N2CCC(c3ccccc3)CC2)C[C@@]2(C(=O)OC)C1=C[C@H](C1CCCC1)O[C@@H]2C	1	·	-27	·	·
Cc1ccccc1NC(=O)Nc1nc(C(N)c2ccccc2)cs1 (stereo unspecified)	22	-4	-4	5	2
Fc1ccccc1CCNc1c2c(nc3ncnn13)CCCC2	30	11	1	-6	3
CSc1ccc(OC2(C)CCN(Cc3ccccc3)C2)cc1 (stereo unspecified)	1	28*	3	-22	-8
O=C(Nc1ccc(OCC(F)(F)C(F)F)c(C(F)(F)F)c1)c1ccc(Cl)cc1	5	36*	31	-23	1
CC(=O)c1ccc(NC(=O)c2ccc3snnc3c2)cc1	3	6	-4	-5	-1
C=CCC[C@@H](Cc1ccc(F)cc1)C(=O)OC[C@@H](Cc1c[nH]c2ccccc12)NC(=O)[C@H](CC=C)CC(=O)N(CCO)Cc1ccccc1	5	13	60*	-7	-3
CCCCC1CC2=C(C(=O)OC(C)(C)O2)C(c2ccc(Cl)cc2)O1 (stereo unspecified)	-2	-4	-16	-16	-6
O=C(c1ccncc1)N1N=C(C2CCCCC2)CC1(O)C(F)(F)F (stereo unspecified)	3	37*	5	-31	-13
Cc1ccc(Cl)cc1N1CCN(C(=O)C2CCN(c3nnc(-n4cccc4)s3)CC2)CC1	1	2	15	-7	-6
CC(C)=CCN1C(=O)[C@]2(OCCC=C[C@H]2C)c2c(Br)cccc21	-2	·	-19	·	·
Cc1ccc2c(c1)C(=O)C(=O)N2Cc1ccc(C(F)(F)F)cc1	14	8	55*	4	23*
CC1(c2nc3ccccc3[nH]2)c2ccccc2C(=O)N1C1CC1 (stereo unspecified)	1	·	2	·	·
Clc1ccc(OCCN2CCCCC2)cc1Cl	-2	29*	-5	-17	-12
SMILES	TAAR1 ag	CHRM1 antagonist	TAAR1 antagonist	CHRM1 PAM	M1 ag
S=C(SCc1cc(Cl)cc2c1OCOC2)N1CCSCC1	5	·	-20	·	·
CCCCn1nnnc1NCc1ccc(N2CCCC2)cc1	2	91*	-7	-20	-6
Cc1ccc(-c2cc(NC(=O)Cc3c(C)[nH]c4ccccc34)ccc2Nc2cccnc2)cc1	-1	·	-7	·	·
O=C(NNC(=S)NC(=O)c1cccc([N+](=O)[O-])c1)c1ccc(O)cc1	-2	-9	1	8	-3
O=C(C1=C(O)C(=O)N(Cc2cccnc2)C1c1cccc(Oc2ccccc2)c1)c1ccco1 (stereo unspecified)	2	-9	-5	11	-5
O=C(NCC(c1ccco1)N1CCCC1)c1cccc(NS(=O)(=O)c2ccc(Br)cc2)c1 (stereo unspecified)	5	50*	1	-23	-7
O=C1c2ccccc2S(=O)(=O)N1Cc1cccc(S(=O)(=O)N2CCOCC2)c1	7	5	4	-1	-2
CC(C)N1CCC(N2CCN(Cc3ccc(-c4ccc(Cl)cc4)o3)CC2CCO)CC1 (stereo unspecified)	-3	13	-10	-5	-4
CC[N+](C)(C)CCN(Cc1ccc(Cl)cc1)c1ccccn1	8	80*	-8	-13	15
CCCCC[C@@H](C)N1C[C@@H](COCc2ccccc2)Oc2cc(N3CC[C@H](N(C)C)C3)ccc2S1(=O)=O	13	·	-11	·	·
COc1ccc(-n2nc(C(=O)NCC(=O)NC3CCCCCC3)c3ccccc3c2=O)cc1OC	10	-1	50*	0	0
O=C(NCc1ccc(Cl)cc1)c1ccc(-n2cccn2)nc1	41*	0	8	3	-11
COc1ccc(/C(C)=N/NC(=O)c2ccc(CSc3cccc4cccnc34)cc2)cc1OC	9	1	7	3	51*
COC(=O)C1=C(C)N(Cc2ccccc2C(F)(F)F)C(=NCc2ccc3c(c2)OCO3)NC1c1ccc(F)cc1 (stereo unspecified)	22	·	-3	·	·
CCOC(=O)C1=C(COC(=O)CSc2ccc(Br)cc2)NC(=O)NC1C (stereo unspecified)	4	-7	2	3	-1
CCN(C[C@H]1N[C@@](CC)(C(=O)OC)[C@H]2C(=O)N(Cc3ccccc3)C(=O)[C@@H]12)C(=O)c1ccc(C(C)(C)C)cc1	13	28*	54*	-14	0
CC(=O)Nc1ccc(C(=O)OCC(=O)N(c2ccccc2)C2CCCCC2)cc1	12	8	50*	-7	-2
Cc1nn(C)c(C)c1/C=N/N=C1\CCC2C3CCc4cc(O)ccc4C3CCC12C (stereo unspecified)	14	10	63*	-6	-1
COc1ccc(CCNC(=O)CCN2C(=O)[C@@H]3Cc4ccccc4CN3C2=O)cc1OC	16	16	50*	-17	-2
CC(=O)c1c(C)[nH]c(C(=O)OCC(=O)Nc2ccc(Cl)cc2[N+](=O)[O-])c1C	10	34*	35	-13	-1
Cc1cc(C)cc(Cn2cc(CN3CC(N4CCN(Cc5ccccc5F)CC4)CS3(=O)=O)nn2)c1 (stereo unspecified)	1	·	1	·	·
CCN1CCC2(CC1)N=C(c1ccc(F)cc1)C(=S)N2C(=O)c1ccc(C(C)(C)C)cc1	11	101*	-7	-28	-15
C[N+]1(CCC(=O)c2ccccc2)CCCCC1	4	-6	-8	9	-8
